Laboratory results: ChEMBL document CHEMBL1122631, “2,3,4,4a,5,9b-Hexahydro-1H-indeno[1,2-b]pyridines: potential antidepressants” (J Med Chem, 1984)

Tests used:
[1] = tested on: Mus musculus; assay: Prevention of tetrabenazine (TBZ)-induced ptosis in mice after intraperitoneal administration.; assay type: functional, organism-based
Summary of the method: (§1)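 Mice given compound ip in 1% methylcellulose (10 mL/kg), 30 min before tetrabenazine 40 mg/kg base ip; solvent+TBZ control per test. Ptosis scored 30 min after TBZ (+1 min) as 100/50/0% (closed/half/open), not normalized.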

[2] = Acute toxicity in mice, after intraperitoneal administration.; assay type: organism-based; conditions: mouse, in vivo, ip
Summary of the method: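 Mice, groups of 10, given compound suspended in 1% methylcellulose ip at 10 mL/kg, then housed with food and water ad libitum. Observed hourly up to 6 h; deaths recorded at 24 and 48 h.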

[3] = tested on: Mus musculus; assay: Prevention of tetrabenazine induced ptosis in mice following i.p. administration.; assay type: functional; conditions: ip; summary of the method: as §1
[4] = Therapeutic index (TI), ratio of LD50 and ED50 (TBZ) in mice after i.p. administration; conditions: mouse, in vivo, ip

SMILES	ED50 [1]	LD50 [2]	ED50 [3]	selectivity ratio [4]
Cc1ccc([C@H]2c3cc(O)ccc3[C@H]3NCCC[C@@H]23)cc1	No activity detected up to a dose of 1/5 LD50 ip in mice	34 mg/kg		
CC(C)c1ccc([C@H]2c3cc(O)ccc3[C@H]3NCCC[C@@H]23)cc1	No activity detected up to a dose of 1/5 LD50 ip in mice	90 mg/kg		
Fc1ccccc1[C@H]1c2ccccc2[C@H]2NCCC[C@@H]12	No activity detected up to a dose of 1/5 LD50 ip in mice	71 mg/kg		
Cc1cccc([C@H]2c3ccccc3[C@@H]3[C@H]2CCCN3C)c1	No activity detected up to a dose of 1/5 LD50 ip in mice	5 mg/kg		
CN1CCC[C@H]2[C@@H](c3ccc(F)cc3)c3ccccc3[C@H]21	No activity detected up to a dose of 1/5 LD50 ip in mice	22 mg/kg		
c1ccc([C@H]2c3ccccc3[C@H]3NCCC[C@@H]23)cc1	No activity detected up to a dose of 1/5 LD50 ip in mice	50 mg/kg		
Nc1cccc([C@H]2c3ccccc3[C@H]3NCCC[C@@H]23)c1		28 mg/kg	2 mg/kg	
CCCN1CCC[C@H]2[C@@H](c3ccccc3)c3ccccc3[C@H]21	No activity detected up to a dose of 1/5 LD50 ip in mice	90 mg/kg		
Cc1ccc([C@H]2c3ccccc3[C@@H]3[C@H]2CCCN3C)cc1	No activity detected up to a dose of 1/5 LD50 ip in mice	< 1 mg/kg		
COc1ccc2c(c1)[C@H](c1ccc(N)cc1)[C@@H]1CCCN[C@H]21	No activity detected up to a dose of 1/5 LD50 ip in mice	50 mg/kg		
Cc1ccccc1[C@@H]1c2ccccc2[C@@H]2[C@H]1CCCN2C		106 mg/kg	> 40 mg/kg	
COc1cc2c(cc1OC)[C@H]1NCCC[C@H]1[C@H]2c1ccc(N)cc1	No activity detected up to a dose of 1/5 LD50 ip in mice	94 mg/kg		
COc1ccc2c(c1)[C@@H](c1ccc(C)cc1)[C@@H]1CCCN(C)[C@H]21	No activity detected up to a dose of 1/5 LD50 ip in mice	67 mg/kg		
Cc1cccc([C@@H]2c3ccccc3[C@@H]3[C@H]2CCCN3C)c1		134 mg/kg	5 mg/kg	
Cc1ccc([C@H]2c3ccccc3[C@H]3NCCC[C@@H]23)cc1N	No activity detected up to a dose of 1/5 LD50 ip in mice	45 mg/kg		
Cc1ccccc1[C@@H]1c2ccccc2[C@H]2NCCC[C@@H]12	No activity detected up to a dose of 1/5 LD50 ip in mice	80 mg/kg		
CC(C)c1ccc([C@@H]2c3cc(O)ccc3[C@H]3NCCC[C@@H]23)cc1	No activity detected up to a dose of 1/5 LD50 ip in mice	50 mg/kg		
CN1CCC[C@H]2[C@@H](c3ccc(N)cc3)c3ccccc3[C@H]21		7 mg/kg	0.5 mg/kg	14
Cc1ccc([C@H]2c3cc(O)ccc3[C@@H]3[C@H]2CCCN3C)cc1	No activity detected up to a dose of 1/5 LD50 ip in mice	9 mg/kg		
Cc1cccc([C@@H]2c3ccccc3[C@H]3NCCC[C@@H]23)c1		21 mg/kg	0.3 mg/kg	
COc1ccc2c(c1)[C@H](c1ccc(N(C)C)cc1)[C@@H]1CCCN[C@H]21	No activity detected up to a dose of 1/5 LD50 ip in mice	48 mg/kg		

SMILES	ED50 [1]	LD50 [2]	ED50 [3]	selectivity ratio [4]
Cc1ccc([C@@H]2c3ccccc3[C@H]3NCCC[C@@H]23)cc1N		40 mg/kg	2 mg/kg	20
Cc1ccc([C@H]2c3ccccc3[C@H]3NCCC[C@@H]23)cc1		120 mg/kg	20 mg/kg	6
FC(F)(F)c1ccccc1[C@H]1c2ccccc2[C@H]2NCCC[C@@H]12	No activity detected up to a dose of 1/5 LD50 ip in mice	24 mg/kg		
Cc1ccccc1[C@H]1c2ccccc2[C@@H]2[C@H]1CCCN2C	No activity detected up to a dose of 1/5 LD50 ip in mice	22 mg/kg		
COc1cc2c(cc1OC)[C@@H]1[C@@H](CCCN1C)[C@H]2c1ccccc1	No activity detected up to a dose of 1/5 LD50 ip in mice	70 mg/kg		
CN(C)c1ccc([C@@H]2c3cc(O)ccc3[C@H]3NCCC[C@@H]23)cc1	No activity detected up to a dose of 1/5 LD50 ip in mice	159 mg/kg		
COc1ccc2c(c1)[C@H](c1ccc(C)cc1)[C@@H]1CCCN(C)[C@H]21	No activity detected up to a dose of 1/5 LD50 ip in mice	6 mg/kg		
CN1CCC[C@H]2[C@@H](c3ccccc3)c3ccccc3[C@H]21	No activity detected up to a dose of 1/5 LD50 ip in mice	36 mg/kg		
Fc1ccc([C@H]2c3ccccc3[C@H]3NCCC[C@@H]23)cc1	No activity detected up to a dose of 1/5 LD50 ip in mice	61 mg/kg		
CN(C)c1ccc([C@H]2c3cc(O)ccc3[C@H]3NCCC[C@@H]23)cc1	No activity detected up to a dose of 1/5 LD50 ip in mice	67 mg/kg		
COc1ccc2c(c1)[C@@H](c1ccc(N)cc1)[C@@H]1CCCN[C@H]21		60 mg/kg	1 mg/kg	60
COc1ccc2c(c1)[C@H](c1ccc(C)cc1)[C@@H]1CCCN[C@H]21	No activity detected up to a dose of 1/5 LD50 ip in mice	54 mg/kg		
CN1CCC[C@H]2[C@@H](c3ccccc3F)c3ccccc3[C@H]21	No activity detected up to a dose of 1/5 LD50 ip in mice	8 mg/kg		
COc1cc2c(cc1OC)[C@H]1NCCC[C@H]1[C@H]2c1ccccc1	No activity detected up to a dose of 1/5 LD50 ip in mice	70 mg/kg		
Cc1ccccc1[C@H]1c2ccccc2[C@H]2NCCC[C@@H]12	No activity detected up to a dose of 1/5 LD50 ip in mice	52 mg/kg		
Cc1ccc([C@@H]2c3ccccc3[C@H]3NCCC[C@@H]23)cc1		60 mg/kg	1 mg/kg	60
Cc1ccc([C@@H]2c3cc(O)ccc3[C@@H]3[C@H]2CCCN3C)cc1	No activity detected up to a dose of 1/5 LD50 ip in mice	187 mg/kg		
Nc1cccc([C@@H]2c3ccccc3[C@H]3NCCC[C@@H]23)c1		40 mg/kg	2 mg/kg	20
Cc1cccc([C@H]2c3ccccc3[C@H]3NCCC[C@@H]23)c1	No activity detected up to a dose of 1/5 LD50 ip in mice	34 mg/kg		
Nc1ccc([C@H]2c3cc(O)ccc3[C@H]3NCCC[C@@H]23)cc1	No activity detected up to a dose of 1/5 LD50 ip in mice	85 mg/kg		
